Measured values as given in ChEMBL document CHEMBL1155338, “Antioxidant and antibacterial studies of arylazopyrazoles and arylhydrazonopyrazolones containing coumarin moiety” (2009).
Activity calls are given as the source filed them. The rule behind the calls is not given here.

Columns and labels:
Format in all cases: functional
Bacillus subtilis = assay: Antimicrobial activity against Bacillus subtilis NCIM 2010 after 24 hrs by disk diffusion method
Outline: (§1)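 Disc diffusion on nutrient agar. Plates were swabbed evenly with a standard inoculum ([…] c.f.u./ml, 0.5 McFarland). 6.25 mm filter-paper discs were dry-heat sterilized (140 °C, 1 h), soaked in test compound at 250 mcg/disc, and placed on the agar. Solvent, growth and ciprofloxacin controls were included. Plates were incubated inverted 24 h at 37 °C and inhibition zones measured.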

Staphylococcus aureus = assay: Antimicrobial activity against Staphylococcus aureus NCIM 5021 after 24 hrs by disk diffusion method; outline: as §1
[1] = system: Radical scavenging activity; assay: Antioxidant activity assessed as DPPH radical scavenging after 30 mins; design: concentration or dose not given beside the values
Outline: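 Compound in methanol mixed 1:1 with methanolic DPPH, both 0.2 mM stocks, giving 0.1 mM each final. Shaken, left 30 min, then A517 read. % scavenging = [(Ab + As) − Am]/Ab × 100, where Ab is DPPH alone, As is compound alone and Am is the mixture. Ascorbic acid reference. Three replicates, averaged.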

SMILES	inhibition zone (IZ) (Bacillus subtilis)	inhibition zone (IZ) (Staphylococcus aureus)	Activity [1]
Cc1nn(C(=O)COc2ccc3c(C)cc(=O)oc3c2)c(C)c1/N=N/c1ccc(Cl)cc1	inactive	inactive	32%
CC1=NN(C(=O)COc2ccc3c(C)cc(=O)oc3c2)C(=O)/C1=N/Nc1ccccc1C(=O)O	26.7 mm	12.3 mm	20%
CC1=NN(C(=O)COc2ccc3c(C)cc(=O)oc3c2)C(=O)/C1=N/Nc1ccc(C(=O)O)cc1	inactive	inactive	inactive
Cc1nn(C(=O)COc2ccc3c(C)cc(=O)oc3c2)c(C)c1/N=N/c1ccc(Br)cc1	27 mm	12.7 mm	55%
Cc1ccc(/N=N/c2c(C)nn(C(=O)COc3ccc4c(C)cc(=O)oc4c3)c2C)c(C)c1	inactive	inactive	24%
CC1=NN(C(=O)COc2ccc3c(C)cc(=O)oc3c2)C(=O)/C1=N/Nc1ccc(C)cc1C	inactive	inactive	57%
CC1=NN(C(=O)COc2ccc3c(C)cc(=O)oc3c2)C(=O)/C1=N/Nc1ccc([N+](=O)[O-])cc1	inactive	inactive	31%
Cc1nn(C(=O)COc2ccc3c(C)cc(=O)oc3c2)c(C)c1/N=N/c1cccc([N+](=O)[O-])c1	inactive	inactive	38%
CC1=NN(C(=O)COc2ccc3c(C)cc(=O)oc3c2)C(=O)/C1=N/Nc1cccc([N+](=O)[O-])c1	inactive	inactive	69%
Cc1nn(C(=O)COc2ccc3c(C)cc(=O)oc3c2)c(C)c1/N=N/c1ccccc1C(=O)O	16.7 mm	inactive	28%
CC1=NN(C(=O)COc2ccc3c(C)cc(=O)oc3c2)C(=O)/C1=N/Nc1ccc(Cl)cc1	24.3 mm	11.3 mm	53%
O=C(O)c1cn(C2CC2)c2cc(N3CCNCC3)c(F)cc2c1=O [CIPROFLOXACIN]	33.7 mm	30 mm	inactive
Cc1nn(C(=O)COc2ccc3c(C)cc(=O)oc3c2)c(C)c1/N=N/c1ccc(C(=O)O)cc1	inactive	inactive	32%
O=C1O[C@H]([C@@H](O)CO)C(O)=C1O	inactive	inactive	96%
Cc1nn(C(=O)COc2ccc3c(C)cc(=O)oc3c2)c(C)c1/N=N/c1ccc([N+](=O)[O-])cc1	inactive	inactive	32%
CC1=NN(C(=O)COc2ccc3c(C)cc(=O)oc3c2)C(=O)/C1=N/Nc1ccc(Br)cc1	14 mm	13.7 mm	inactive
